Assay [1] relates to PANC-1. Briefly: Antiproliferative activity against human PANC1 cells after 72 hrs by MTT assay. Type of assay: functional, cell-based. The following applies: PANC-1, 72 h. In short, it runs like this:
(§1)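 MTT assay: 2 × 10^3 cells per well, cultured 24 h at 37 °C. Compound then added for 72 h at 37 °C, followed by 0.5 mg mL-1 MTT for 4 h. Formazan dissolved in DMSO and absorbance read at 570 nm. IC50 from triplicate experiments, mean ± sd.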

The species entered for assay [2] is Homo sapiens. As to the kind of experiment: Inhibition of pyruvate kinase (unknown origin) at 5 uM using 2-PG relative to control. The essentials:
(§2)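 PGAM1 omitted to test the downstream coupling enzymes. Compound (0.5 mM stock) preincubated 2 min at room temperature in 50 mM Tris pH 8.0. OD340 decrease read; inhibition ratio at 5 µM.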

Assay [3] concerns NCI-H1299. Briefly: Antiproliferative activity in human H1299 cells. Type of assay: functional, cell-based.
The species named for assay [4] is Homo sapiens. As to the kind of experiment: Inhibition of enolase (unknown origin) at 5 uM using 2-PG relative to control. In short, it runs like this: as §2
The target of assay [5] is L-lactate dehydrogenase (Homo sapiens) (UniProt V9HWB9). Briefly: Inhibition of LDH (unknown origin) at 5 uM using 2-PG relative to control. In short, it runs like this: as §2
Assay [6] deals with MCF7. Briefly: Antiproliferative activity against human MCF7 cells after 72 hrs by MTT assay. Type of assay: functional, cell-based. The settings on record: MCF7, 72 h. In short, it runs like this:
as §1

In assay [7] the target is T1, Phosphoglycerate mutase 1 (Homo sapiens, UniProt P18669). As to the kind of experiment: Inhibition of recombinant PGAM1 (unknown origin) using 3-PG as substrate preincubated for 2 mins followed by substrate addition. In short, it runs like this: (§3)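 Recombinant PGAM1 plus compound (DMSO) in 50 mM Tris pH 8.0, preincubated 2 min at room temperature. Started with 3PG (200 mM stock); NADH oxidation read as OD340 decrease. IC50 from triplicates, mean ± sd.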
Target sequence in this assay (P18669 whole entry): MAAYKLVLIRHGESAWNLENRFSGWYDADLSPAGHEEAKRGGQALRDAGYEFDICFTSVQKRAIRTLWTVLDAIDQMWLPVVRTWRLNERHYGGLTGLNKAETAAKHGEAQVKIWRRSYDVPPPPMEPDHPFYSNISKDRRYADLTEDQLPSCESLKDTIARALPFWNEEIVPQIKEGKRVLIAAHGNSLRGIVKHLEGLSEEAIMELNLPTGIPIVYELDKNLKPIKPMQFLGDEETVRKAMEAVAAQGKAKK

Assay [8] has as its system NCI-H1299. Briefly: Antiproliferative activity against human H1299 cells after 72 hrs by MTT assay. Type of assay: functional, cell-based. The settings on record: NCI-H1299, 72 h. In short, it runs like this: as §1
Assay [9] relates to NCI-H1299. As to the kind of experiment: Antiproliferative activity against human H1299 cells at 40 uM after 72 hrs by MTT assay relative to control. It counts as functional. The following applies: NCI-H1299, 72 h. In short, it runs like this: (§4)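 MTT format: 2 × 10^3 cells per well, seeded 24 h, then compound for 72 h at 37 °C. 0.5 mg mL-1 MTT for 4 h, DMSO solubilization, A570. Inhibition ratio recorded at the top tested concentration: 40 µM for H1299, 200 µM for PANC-1.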

In assay [10] the target is T1, Phosphoglycerate mutase 1. Briefly: Binding affinity to PGAM1 (unknown origin) assessed as change in melting temperature by SYPRO Orange-dye based fluorescence thermal shift assay. In short, it runs like this:
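PGAM1 protein at 200 µg/ml with compound at 12.5 to 50 µM in 20 mM Tris-HCl, 100 mM NaCl, pH 7.4. Melting monitored by SYPRO orange fluorescence at 610 nm; Tm shift recorded.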
Target sequence in this assay (P18669 2-254 limits assumed): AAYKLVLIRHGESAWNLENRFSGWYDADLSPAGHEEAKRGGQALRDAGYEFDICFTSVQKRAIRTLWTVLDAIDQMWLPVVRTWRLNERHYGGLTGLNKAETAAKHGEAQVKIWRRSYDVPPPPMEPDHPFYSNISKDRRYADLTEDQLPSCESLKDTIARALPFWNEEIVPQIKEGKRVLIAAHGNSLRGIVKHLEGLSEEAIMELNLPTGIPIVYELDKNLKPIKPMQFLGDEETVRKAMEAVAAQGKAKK

Assay [11] deals with T1, Phosphoglycerate mutase 1. As to the kind of experiment: Inhibition of recombinant human His-tagged PGAM1 expressed in Escherichia coli BL21 competent cells by multiple enzymes coupled assay measuring NADH oxidation at 340 nm.
Target sequence in this assay (P18669 whole entry): as the sequence (P18669 whole entry) above
The target in assay [12] is L-lactate dehydrogenase (Homo sapiens) (UniProt V9HWB9). As to the kind of experiment: Inhibition of LDH (unknown origin) at 0.625 uM using 2-PG relative to control. The essentials: (§5)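 Counter-screen of the coupled downstream enzymes without PGAM1. Compound was preincubated 2 min at room temperature in 50 mM Tris pH 8.0. The reaction was started with 2PG (200 mM stock), and the NADH oxidation decrease was read at 340 nm.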

The species entered for assay [13] is Homo sapiens. As to the kind of experiment: Inhibition of pyruvate kinase (unknown origin) at 0.625 uM using 2-PG relative to control. In short, it runs like this: as §5
For assay [14], the species on record is Homo sapiens. As to the kind of experiment: Inhibition of enolase (unknown origin) at 0.625 uM using 2-PG relative to control. In short, it runs like this:
as §5

Assay [15] deals with NCI-H1299. As to the kind of experiment: Antiproliferative activity in human NCI-H1299 cells after 72 hrs. It counts as functional, cell-based. The settings on record: NCI-H1299, 72 h. The essentials:
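MTT assay: 2 × 10^3 cells per well were seeded and cultured 24 h at 37 °C. Inhibitor was added and cells were incubated 72 h at 37 °C. MTT was then added at 0.5 mg/mL for 4 h at 37 °C, followed by DMSO solubilisation and absorbance reading at 570 nm. IC50 is reported as mean ± sd of triplicates.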

Assay [16] concerns PANC-1. Briefly: Antiproliferative activity against PGAM1 knockdown human PANC1 cells after 72 hrs by MTT assay. It counts as functional, cell-based. The following applies: PANC-1, 72 h. In short, it runs like this: as §1
The test system of assay [17] is PANC-1. Briefly: Antiproliferative activity against PGAM1 overexpessed human PANC1 cells after 72 hrs by MTT assay. Type of assay: functional, cell-based. The settings on record: PANC-1, 72 h. The essentials:
as §1

Assay [18] concerns the target T1, Phosphoglycerate mutase 1. Briefly: Inhibition of PGAM1 in human MDA-MB-231 cells using 3-PGA as substrate after 2 hrs in by UV-vis spectrophotometric method. It counts as cell-based.
Target sequence in this assay (P18669 whole entry): as above
The target in assay [19] is T1, Phosphoglycerate mutase 1. Briefly: Inhibition of PGAM1 (unknown origin). The essentials:
as §3
Target sequence in this assay (P18669 whole entry): as above

Assay [20] has as its system NCI-H1299. As to the kind of experiment: Potency index, ratio of PGMI-004A IC50 to test compound IC50 for antiproliferative activity against human H1299 cells. Type of assay: functional.
Assay [21] has as its system PANC-1. As to the kind of experiment: Antiproliferative activity against human PANC1 cells at 200 uM after 72 hrs by MTT assay relative to control. Type of assay: functional. The settings on record: PANC-1, 72 h. The essentials: as §4

With `O=C1c2ccccc2C(=O)c2c1cc(S(=O)(=O)Nc1ccc(C(F)(F)F)cc1)c(O)c2O`, the IC50 is 32 µM in [1], 25.6 to 26 µM in assay [3] and more than 40 µM in assay [6]. The inhibition in [2], in assay [4] and in [5] was 38% throughout.

As to `O=c1c2c(O)cccc2oc2cc(NS(=O)(=O)c3ccc(Br)cc3)c(O)c(O)c12`, the IC50 in [7] was 2.9 µM; in assay [1], more than 200 µM; in assay [8], more than 40 µM; in assay [6], 6.8 µM. In addition, the inhibition in [2], in [4] and in assay [5] was 6% each time. This molecule had an inhibition at 40 µM in assay [9] of less than 50%.

For `O=c1c2c(O)cccc2oc2cc(NS(=O)(=O)c3ccc(C4CCCCC4)cc3)c(O)c(O)c12`, the IC50 in [7] is 0.5 µM; in assay [1] it was 35.3 µM; in assay [8] it was 10.7 µM; in assay [6], 26.6 µM. For the same molecule, the inhibition in [2], in assay [4] and in assay [5] was 9% in each case. In [10], the Activity result was “Dose-dependent effect”.

Consider `O=C(O[C@@H]1Cc2c(O)cc(O)cc2O[C@@H]1c1cc(O)c(O)c(O)c1)c1cc(O)c(O)c(O)c1` [EPIGALOCATECHIN GALLATE], for which the IC50 in [11] was 0.49 µM; in [15], more than 80 µM. The inhibition in assay [12], in assay [13] and in [14] was 63% in each case.

With `O=c1c2c(O)cccc2oc2cc(NS(=O)(=O)c3cc(C(F)(F)F)ccc3C(F)(F)F)c(O)c(O)c12`, the IC50 in [7] was determined as 6.3 µM; in [1], 10.5 µM; in assay [8], 16.8 µM; in assay [16], 42.8 µM; in assay [17], 25 µM; in [6] it was 15.8 µM. For the same molecule, the inhibition in assay [2], in assay [4] and in assay [5] was 2% throughout.

In turn, `C#CCCCC(=O)OC(C)(C)[C@H]1CC[C@]2(CO2)[C@@H](OC(=O)N[C@@H](Cc2c[nH]c3ccccc23)C(=O)OCc2ccccc2)C1` showed an IC50 in assay [18] of 33 µM.

On to `O=C1c2ccccc2C(=O)c2c1cc(S(=O)(=O)O)c(O)c2O` [ALIZARIN RED], for which it took 2.3 µM to reach half-maximal inhibition in assay [19] (IC50).

Take `O=c1c2c(O)cccc2oc2cc(NS(=O)(=O)c3ccc(N4CCCC4)cc3)c(O)c(O)c12`: the IC50 was 2.7 µM in assay [7], 137 µM in assay [1], 5 µM in [8] and more than 200 µM in assay [6]. For the same molecule, the inhibition in [2], in [4] and in [5] was 4% throughout. Moreover, the “Ratio IC50” value in assay [20] is reported as 5.

For `O=c1c2c(O)cccc2oc2cc(NS(=O)(=O)c3ccccc3)c(O)c(O)c12`, the IC50 is 2.8 µM in assay [7], more than 200 µM in assay [1], 59 µM in assay [8] and 113 µM in assay [6]. For the same molecule, the inhibition in assay [2], in assay [4] and in assay [5] was 6% throughout. Also, the inhibition at 200 µM in [21] was less than 50%.

Turning to `O=c1c2c(O)cccc2oc2cc(NS(=O)(=O)c3cccc4ccccc34)c(O)c(O)c12`, the IC50 turned out to be 1.7 µM in [7], 101 µM in [1], 23.2 µM in [8] and 27.3 µM in assay [6]. Besides, the inhibition in [2], in assay [4] and in [5] was 7% throughout.

With `O=c1c2c(O)cccc2oc2cc(NS(=O)(=O)Cc3ccccc3)c(O)c(O)c12`, the IC50 in [7] is 1.9 µM; in assay [1] it was more than 200 µM; in assay [8] it was 62.9 µM; in assay [6], more than 200 µM. Also, the inhibition in assay [2], in [4] and in [5] was 12% in each case.

`O=c1c2c(O)cccc2oc2cc(NS(=O)(=O)c3ccc(F)cc3)c(O)c(O)c12`: the IC50 in assay [7] was 5.5 µM; in assay [1] it was more than 200 µM; in [8], 21.9 µM; in [6] it was 20.8 µM. The inhibition in assay [2], in [4] and in assay [5] was 1% in each case.

The values above are taken from ChEMBL document CHEMBL4219134, “Xanthone derivatives as phosphoglycerate mutase 1 inhibitors: Design, synthesis, and biological evaluation” (Bioorg Med Chem, 2018).
